In ChEMBL document CHEMBL4118124, “Quinone skeleton as a new class of irreversible inhibitors against Staphylococcus aureus sortase A” (Bioorg Med Chem Lett, 2018):
pIC50, pKi: −log10 of the molar value. Calls of active or inactive are those of the source. No cut-off for these calls is given here.

How the values were obtained:
[1] = target: T1, Sortase A (Staphylococcus aureus) (UniProt Q9S446); test: (§1) Inhibition of Staphylococcus aureus SrtA deltaN24 mutant assessed as decrease in transpeptidation of IsdA (64 to 323 residues) incubated for 1.25 hrs in presence of NH2-Gly3 nucleophile by SDS-PAGE method
T1 sequence (whole entry): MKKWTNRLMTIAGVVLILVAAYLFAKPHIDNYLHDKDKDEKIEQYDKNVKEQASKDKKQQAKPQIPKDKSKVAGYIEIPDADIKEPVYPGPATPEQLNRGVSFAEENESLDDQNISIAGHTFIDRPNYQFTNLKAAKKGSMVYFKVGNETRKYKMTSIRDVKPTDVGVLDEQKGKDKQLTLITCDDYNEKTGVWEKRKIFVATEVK
Procedure, shortened: (§2)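 Affinity-purified IsdA64–323, a natural SrtA substrate, incubated with purified SrtA ΔN24 and NH2-Gly3 nucleophile, with or without compound. Sorting-signal cleavage giving the transpeptidation product resolved by SDS-PAGE; inhibition seen as partial or complete loss of product.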

Sortase A [2] = target: T2, Sortase A (Staphylococcus aureus, UniProt Q9S446); test: Inhibition of Staphylococcus aureus SrtA deltaN24 mutant transpeptidation activity using abz-LPATG-dnp as substrate preincubated for 10 mins followed by substrate addition measured every 2 mins for 20 mins by FRET assay
Sortase A [3] = target: T2, Sortase A; test: as §1; procedure, shortened: as §2
Staphylococcus aureus [4] = test: Antibiofilm activity against Staphylococcus aureus Newman assessed as inhibition of biofilm biomass after 18 hrs by crystal violet staining-based assay; assay type: functional, organism-based
Staphylococcus aureus [5] = test: Growth inhibition of Staphylococcus aureus Newman at 150 uM incubated for 12 hrs measured every hour by spectrophotometry; assay type: organism-based; conditions: in vivo
[6] = target: T1, Sortase A (Staphylococcus aureus); test: Irreversible inhibition of Staphylococcus aureus SrtA deltaN24 mutant transpeptidation activity using […] as substrate assessed as remaining activity at 10 fold IC50 preincubated for 1 hr followed by protein dilution and subsequent substrate addition measured every 2 mins for 20 mins by FRET assay relative to control
[7] = target: T1, Sortase A (Staphylococcus aureus); test: Inhibition of Staphylococcus aureus Newman SrtA assessed as decrease in SpA display by SDS/PAGE immunoblotting assay; conditions: Staphylococcus aureus subsp. aureus str. Newman
[8] = target: T1, Sortase A (Staphylococcus aureus); test: Inhibition of Staphylococcus aureus Newman SrtA assessed as decrease in SpA display by FITC-IgG-based fluorescence assay; conditions: Staphylococcus aureus subsp. aureus str. Newman
Sortase A [9] = target: T2, Sortase A; test: (§3) Irreversible inhibition of Staphylococcus aureus SrtA deltaN24 mutant transpeptidation activity using abz-LPATG-dnp as substrate incubated for 5 to 25 mins by FRET assay
[10] = target: T1, Sortase A (Staphylococcus aureus); test: as §3
[11] = target: T1, Sortase A (Staphylococcus aureus); test: Irreversible binding affinity to Staphylococcus aureus SrtA deltaN24 mutant at Cys184 at 10 fold IC50 preincubated with compound for 1 hr followed by protein dilution by ESI-LC-MS/MS method
[12] = target: T1, Sortase A (Staphylococcus aureus); test: Irreversible binding affinity to Staphylococcus aureus SrtA deltaN24 mutant at 10 fold IC50 preincubated with compound for 1 hr followed by protein dilution by ESI-LC/MS method
[13] = target: T1, Sortase A (Staphylococcus aureus); test: Binding affinity to Staphylococcus aureus 15N-labelled SrtA deltaN59 C184A mutant at 1:0, 1:1, 1:2, 1:5 and 1:10 molar ratio of protein and compound by 2D 1H-15N HSQC spectra method
[14] = target: T1, Sortase A (Staphylococcus aureus); test: Binding affinity to Staphylococcus aureus 15N-labelled SrtA deltaN59 mutant at 1:0 and 1:1 molar ratio of protein and compound by 2D 1H-15N HSQC spectra method
[15] = target: T1, Sortase A (Staphylococcus aureus); test: Irreversible inhibition of Staphylococcus aureus SrtA deltaN24 mutant transpeptidation activity using abz-LPATG-dnp as substrate assessed as ratio Kinact to Ki incubated for 5 to 25 mins by FRET assay
Staphylococcus aureus [16] = test: Growth inhibition of Staphylococcus aureus Newman at 50 uM measured every hour; assay type: organism-based; conditions: in vivo

| SMILES | inhibition [1] | pIC50 (Sortase A [2]) | pIC50 (Sortase A [3]) | inhibition (Staphylococcus aureus [4]) | growth inhibition (GI) (Staphylococcus aureus [5]) | Activity [6] | inhibition [7] | inhibition [8] | pKi (Sortase A [9]) | Kinact [10] | Activity [11] | Activity [12] | Activity [13] | Activity [14] | Ratio [15] | growth inhibition (GI) (Staphylococcus aureus [16]) |
| --- | --- | --- | --- | --- | --- | --- | --- | --- | --- | --- | --- | --- | --- | --- | --- | --- |
| CCCNC1=C(C)C(=O)c2c(/C=C/S(=O)(=O)c3ccccc3)cccc2C1=O | inactive | < 4.30 |  |  |  |  |  |  |  |  |  |  |  |  |  |  |
| O=C1C[C@H]2O[C@@H](CCc3ccccc3)C3=C(C(=O)C=CC3=O)[C@H]2O1 |  | 4.71 | 4.30 | Dose-dependent effect | Non-Toxic | < 10% | Dose-dependent effect | Dose-dependent effect |  |  |  |  |  |  |  |  |
| O=C1C[C@H]2O[C@H](CCc3ccccc3)C3=C(C(=O)C=CC3=O)[C@H]2O1 |  | 5.21 | 5.00 | Dose-dependent effect | Non-Toxic | < 10% | Dose-dependent effect | Dose-dependent effect | 5.45 | 0.0388 min⁻¹ | Active | Active | inactive | Active | 0.0109 µM⁻¹ min⁻¹ |  |
| CC(C)=CC[C@@H](O)C1=CC(=O)c2c(O)ccc(O)c2C1=O [SHIKONIN] |  | 6.52 | 5.30 |  |  |  |  |  |  |  |  |  |  |  |  | Toxic |
| CC(C)=CC[C@H](O)C1=CC(=O)c2c(O)ccc(O)c2C1=O [ALKANNIN] |  | 6.44 | 5.30 |  |  |  |  |  |  |  |  |  |  |  |  | Toxic |
